Test results as given in PMC10134466 (ACS Omega, 2023).

Experiments:
HeLa cells = conditions: cited from earlier work
CCD1065SK HDF = assay: 2D dose–response assay; format: cell-based, human; conditions: 24 h treatment, nontumorigenic fibroblasts
How it was run: (§1)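 Cells were trypsinized, seeded at 250,000 cells/mL in 96-well plates and cultured 24 h before dosing. Test compound was dissolved in 100% DMSO and serially diluted 1:2 in media to 5000–40 μg/mL dosing solutions, which were diluted 10-fold in the well (final DMSO ≤1%), in triplicate. Plates were incubated 24 h at 37 °C, 5% CO2, then viability was read by CCK-8. Controls: cell-free media and untreated cells. Absolute IC50 was calculated.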

erythrocytes = conditions: therapeutic dose used for viral inactivation; cited from earlier work
osteoblasts = conditions: 5 μM; cited from earlier work
[1] = test system: AU565 human breast adenocarcinoma cells; assay: 2D dose–response assay; format: cell-based; conditions: 24 h treatment, n = 3/dose
How it was run: as §1

BT-474 cells = assay: CellTox Green cytotoxicity assay: cell lysis; format: cell-based, human; conditions: dosed at IC50; 1, 6, 12, 24 h post exposure
BT-474 3D spheroids = assay: 3D dose–response assay, liquid-overlay spheroids; format: cell-based, human; conditions: 24 h treatment, n = 3/dose
How it was run: (§2)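 Spheroids formed by liquid overlay: 250,000 cells/mL in round-bottom nonadherent wells with 2.5% v/v Matrigel, centrifuged 10 min at 1000 rpm, then matured 4 days. Test compound DMSO stocks were serially diluted 1:2 to 10,000–80 μg/mL and diluted 10-fold in wells (final DMSO ≤1% v/v), in triplicate. Incubation 24 h at 37 °C, 5% CO2; viability by CellTiter 3D luminescence. Absolute IC50 by nonlinear regression.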

[2] = test system: BT-474 human breast ductal carcinoma cells; assay: 2D dose–response assay; format: cell-based; conditions: 24 h treatment, n = 3/dose
How it was run: as §1

MDA-MB-231 cells = assay: CellTox Green cytotoxicity assay: cell lysis; format: cell-based, human; conditions: dosed at IC50; 1, 6, 12, 24 h post exposure
[3] = test system: MDA-MB-231 triple negative human breast adenocarcinoma cells; assay: 2D dose–response assay; format: cell-based; conditions: 24 h treatment, n = 3/dose
How it was run: as §1

sheep erythrocytes = assay: Hemolytic activity; format: cell-based; conditions: sheep RBC 2% v/v, 37 °C, 1 h
How it was run: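 Fresh sheep RBCs were washed in PBS pH 7.4 until the supernatant was clear, with 1000 rpm, 8 min spins. RBCs were exposed to test compound at 2000–5 μg/mL in PBS containing 5% DMSO, then centrifuged 1000 rpm, 8 min at RT. Supernatant absorbance was read at 540 nm, with 630 nm background. Controls: PBS/5% DMSO (negative) and 1% v/v Triton X-100 (positive).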

[4] = test system: MCF-7 human breast epithelial adenocarcinoma cells; assay: 2D dose–response assay; format: cell-based; conditions: 24 h treatment, n = 3/dose
How it was run: as §1

MDA-MB-231 3D spheroids = assay: 3D dose–response assay, liquid-overlay spheroids; format: cell-based, human; conditions: 24 h treatment, n = 3/dose
How it was run: as §2

[5] = Critical micelle concentration; format: physicochemical; conditions: 0.1 M NaHCO3, pH 8.7, 22 °C
How it was run: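 Surface tension across a concentration series was measured by Wilhelmy platinum-plate tensiometry on freshly prepared samples, in triplicate. Separate linear regressions were fitted to the declining and flat regions of the surface tension–concentration curve; their intersection gave the CMC.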

[6] = test system: nontumorigenic keratinocytes; conditions: 30 μM; cited from earlier work

Row | IC50 2D monolayer AU565 [1] | IC50 3D spheroids BT-474 (BT-474 3D spheroids) | IC50 2D monolayer BT-474 [2] | IC50 2D monolayer MDA-MB-231 [3] | IC50 2D monolayer MCF-7 [4] | IC50 3D spheroids MDA-MB-231 (MDA-MB-231 3D spheroids) | CMC [5] | Substance | IC50 toward HeLa cells (HeLa cells) | IC50 2D monolayer CCD1065SK HDF (CCD1065SK HDF) | concentration at which rapid lysis of erythrocytes occurred (erythrocytes) | cell viability, osteoblasts (osteoblasts) | extent of cell lysis, BT-474 (BT-474 cells) | extent of cell lysis, MDA-MB-231 (MDA-MB-231 cells) | IC50 erythrocytes (50% of RBCs lysed) (sheep erythrocytes) | cell viability, nontumorigenic keratinocytes [6]
1 | – | – | – | – | – | – | – | C15-surfactin | 25.2 µg/mL | – | – | – | – | – | – | –
2 | – | – | – | – | – | – | – | C15-surfactin-O-methyl ester | 47.7 µg/mL | – | – | – | – | – | – | –
3 | 110 µg/mL | 330 µg/mL | 21 µg/mL | 84 µg/mL | 24 µg/mL | 140 µg/mL | 9.5 µg/mL | Surfactin [Compound 1, reference compound] | – | 180 µg/mL | 40 µM | 100% | cell lysis of both BT-474 and MDA-MB-231 cells was observed | cell lysis of both BT-474 and MDA-MB-231 cells was observed | 38 µg/mL | 100%
